Bioassay records deposited in PubChem by several laboratories.
Only some compounds are listed: those with a hit (about 4.9% of all), similar ones and a draw of the others.
STAT1 inh: reduces IFN-gamma driven STAT1 reporter signal. hit rate 0.35% among 200,000. NIH 3T3 STAT1-luciferase reporter, luminescence. inhibition, % at 5.5 µM;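 active = inhibition above a set limit, the mean inhibition across all tested compounds plus 3 SD, cut at about 34% in these data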;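 also: 0% = IFN-gamma with DMSO and 100% = IFN-gamma with 300 µM nifuroxazide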
APP 5'UTR act: APP 5'UTR luciferase reporter activation. SH-SY5Y APP 5'UTR luciferase reporter, luminescence; zero percent = DMSO vehicle wells. activation, % at 2 µM. hit rate 1% among 190,000. AID 1276;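 active = activation above a set limit, based on mean plus 3 SD of controls, cut at about 140% in these data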
STAT1 activator: increases IFN-gamma driven STAT1 reporter signal | NIH 3T3 STAT1-luciferase reporter, luminescence; 100% = IFN-gamma alone, no compound | activation (% of control), % at 5.5 µM | hit rate 2.6% among 200,000;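 active = activation above the screen-wide mean activation plus 3 SD, cut at about 130% in these data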;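 also: raw ratio to IFN-gamma control signal so 100% means no change and 0% no light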
NF-kB expr up: NF-kB expression increase, human neuronal cells; NF-kB reporter expression; active compounds read high; fold change at 12.5 µM; hit rate 1.6% among 190,000; in the data active = fold change above about 3.3
STAT3 blocker: reduces IL-6 driven STAT3 reporter signal; U3A cells, IL-6 STAT3-luciferase reporter, luminescence; host cell line lacks STAT1; inhibition, % at 5.5 µM; hit rate 0.89% among 190,000; AID 862;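 active = inhibition above the mean inhibition across all screened compounds plus 3 SD, cut at about 44% in these data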;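 also: 0% = DMSO only wells and 100% = 100 µM nifuroxazide control wells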
STAT3 activator: increases IL-6 driven STAT3 reporter signal. U3A cells, IL-6 STAT3-luciferase reporter, luminescence; 100% = signal with IL-6 EC80 alone. activation (% of control), % at 5.6 µM. hit rate 0.91% among 190,000;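 active = activation above the screen-wide mean of compound activation plus 3 SD, cut at about 130% in these data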;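 also: 0% = background luminescence of wells with medium and substrate only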
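Material: STAT3-luciferase reporter U3A cells. Controls: IL-6-treated wells, 100% activation. Read-out: % activation versus median of IL-6-stimulated wells. Probe or stimulus: IL-6 stimulus at 33 ng/mL final. Timing: compound 1 h, then IL-6 6 h at 37 °C. Signal: reporter luminescence signal.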
Starred values were filed as active, the others as inactive; . = no result shown.

SMILES	STAT1 inh	APP 5'UTR act	STAT1 activator	NF-kB expr up	STAT3 blocker	STAT3 activator
O=C(C1CCN(S(=O)(=O)c2cccs2)CC1)N(c1ccccn1)C1CCCCC1	-4.6	23.8	102.3	1.14	3.7	104.6
O=c1[nH]c2cc3ccccc3cc2nc1C(F)(F)F	-10.3	12.8	109.0	1.24	22.9	82.7
Cc1ccc2nc(SCC(=O)Nc3cc(C(F)(F)F)ccc3N3CCOCC3)[nH]c2c1	-9.7	-94.4	108.9	3.57*	-0.8	107.5
Cc1c(/C(O)=C2/C(=O)C(=O)N(Cc3cccnc3)C2c2ccccn2)cnn1-c1ccccc1 (configuration not stated)	54.6*	17.4	48.9	1.04	63.7*	50.2
Cc1ccc(-c2ccnc(-c3ccc(O)cc3)n2)cc1	-45.6	43.6	142.3*	1.54	15.8	89.0
CCC(C)NC(=S)N1CCN(C)CC1 (configuration not stated)	6.0	-1.2	94.0	1.09	3.9	98.6
CCn1c(-c2ccc(F)cc2)cnc1SCC(=O)N1CCCCC1C (configuration not stated)	-34.8	69.3	132.0*	2.88	-27.2	120.9
Cc1ccc(-c2cc(=O)c3cc(C)ccc3[nH]2)cc1	-51.0	114.8	146.4*	5.8*	34.6	68.6
O=C(COC(=O)c1c2c(nc3ccccc13)CCCCC2)c1ccc(Cl)s1	-8.6	-4.1	107.9	0.87	-1.6	97.7
NC(=O)c1ccsc1NC(=O)C1CCCN1S(=O)(=O)c1ccc(Cl)cc1 (configuration not stated)	1.1	2.4	99.0	1.63	5.2	98.1
CCOc1ccc(NC(=O)CN2C(=O)CSC(C)C2=O)cc1 (configuration not stated)	-30.7	9.4	130.9*	1.15	-3.9	107.8
Cc1ccc2[nH]c(SCC(=O)N3CCOCC3)nc2c1C	-29.6	23.2	122.2	2.26	-23.0	119.3
Cc1ccc(-c2csc(N(C)C(=O)c3c(C)nn(-c4ccccc4)c3Cl)n2)cc1	6.1	.	94.5	1.21	16.2	91.3
Cc1ccc(-c2cc(-c3ccccc3C)[nH]n2)c(O)c1	4.2	120.5	94.4	6.29*	-13.9	114.4
Clc1ccc2nc(CSCc3ccccc3)cn2c1	-49.5	139.3*	145.4*	1.24	6.4	96.7
O=C(N/N=C/c1cccc(OC(=O)c2ccco2)c1)c1ccc(F)cc1	-24.6	52.6	121.8	2.29	20.0	86.1
Cc1csc(NC(=O)c2cncc(Br)c2)n1	-31.9	131.5	128.2	3.34*	21.5	85.9
COc1ccc2c(c1)C1=NN(/C(C)=C\C(C)=O)C(c3ccccc3)C1CC2 (configuration not stated)	-2.3	32.5	101.7	1.78	-39.1	133.9*
CCOC(=O)CC(=O)CSc1ncnc2c1nnn2-c1ccc(OC)cc1	-6.2	9.5	103.9	0.78	16.3	94.2
CC(C)(C)CC(=O)Nc1nnc(-c2cccs2)s1	-43.9	37.6	140.2*	2.11	-10.4	111.8
CC(=O)Nc1ccc2nc(NC(=O)C(Cl)(Cl)Cl)sc2c1	-18.6	-6.0	114.6	1.35	-2.0	107.0
Cc1cccc(N/C=C/C(=O)c2cccs2)c1C	-31.2	212.1*	128.5	4.13*	25.7	77.3
CCc1ccc(NC(=S)N(Cc2cccc(Br)c2)CC2CCC(C(=O)O)CC2)cc1 (configuration not stated)	14.1	17.2	86.4	1.22	6.7	96.3
CCN(CC)C(=O)c1cc2c(=O)n3ccccc3nc2s1	-21.3	22.9	119.3	1.55	-36.9	134.2*
Cc1cc(Cl)ccc1OCCCC(=O)NO	14.1	19.1	88.0	3.87*	24.4	83.2
SMILES	STAT1 inh	APP 5'UTR act	STAT1 activator	NF-kB expr up	STAT3 blocker	STAT3 activator
N=c1c2ccccc2nnn1-c1cccc(C(F)(F)F)c1	-6.9	5.2	105.4	1.1	20.7	87.1
O=c1oc(-c2cccs2)nc2sc3c(c12)CCCCC3	1.0	76.6	99.1	.	0.7	105.6
FC(F)C(F)(F)C(F)(F)C(F)(F)c1cc(-c2ccccc2)n[nH]1	-27.1	24.9	126.0	5.07*	7.3	99.2
Cc1nn2cc(-c3ccc(N)cc3)nc2s1	-42.1	67.9	139.0*	2.22	-14.7	117.0
COc1ccc(C(=O)Nc2ccc(S(=O)(=O)Nc3onc(C)c3C)cc2)c(OC)c1	-2.7	0.2	101.5	1.2	1.2	100.1
CCC(=O)Nc1ccc(NC(=O)c2cccc(OC)c2)nc1	-31.2	43.8	128.6*	1.89	5.1	98.5
